Calls of active or inactive are those of the source. No cut-off for these calls is given here.
Legend:
[1] = Volume of distribution at steady state in rat at 2 mg/kg, iv; type: ADME, organism-based; parameters: dose 2 mg/kg, route intravenous; settings: in vivo, read-out: Vdss
Outline: (§1)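 IV PK in DMSO vehicle: rat at 2 mg/kg, dog at 0.5 mg/kg. Clearance, Vd_ss and terminal half-life were derived from plasma levels.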

[2] = Cmax in dog at 3 mg/kg, po; type: ADME, organism-based, Canis lupus familiaris; parameters: dose 3 mg/kg, route oral; settings: in vivo
Liver microsomes = test: Idiosyncratic toxicity in human liver microsomes assessed GSH-derived reactive electrophilic adduct formation at 10 uM after 60 mins by UPLC/HRMS analysis relative to labetalol; parameters: species or system Microsome; settings: 1 h
Outline: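 Pooled human liver microsomes (1 mg/mL protein) were incubated 60 min at 37 °C in 100 mM potassium phosphate pH 7.4. The mix held 10 μM compound, 1 mM MgCl2, 1 mM EDTA, 5 mM GSH and 1 mM NADPH. After quenching, GSH adducts were detected by UPLC/HRMS. Summed adduct peak areas were divided by the labetalol internal-standard area.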

Rattus norvegicus [3] = test: Antiinsomnic activity in Sprague-Dawley rat assessed as decrease in active wake duration at 10 mg/kg/day, po […]; type: functional, organism-based
Outline: (§2)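 Rats carried telemetry implants recording ECoG/EMG (sampled at 500 Hz) and had recovered at least 2 weeks after surgery. They were on a 12:12 light cycle with lights off at 04:00. After 2 days of vehicle habituation, four rats were dosed by oral gavage in 20% aqueous TPGS at 09:00, 5 h into the active phase. The design was a one-week crossover against vehicle. Recording ran 23 h; stages were auto-scored in 30-min bins, averaged over 7 days and compared by mixed-model ANOVA at each time point.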

[4] = Clearance in dog at 0.5 mg/kg, iv; type: ADME, organism-based, Canis lupus familiaris; parameters: dose 0.5 mg/kg, route intravenous; settings: in vivo
Outline: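 Dogs received an IV dose with DMSO as vehicle (n = 3). Clearance was derived from plasma pharmacokinetics.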

Rattus norvegicus [5] = test: Antiinsomnic activity in Sprague-Dawley rat assessed as increase in rapid-eye movement at 10 mg/kg/day, po measured with 3 to 4 hrs post last dose; type: functional, organism-based; outline: as §2
Rattus norvegicus [6] = test: Antiinsomnic activity in Sprague-Dawley rat assessed as increase in delta sleep duration at 10 mg/kg/day, po measured with 3 to 4 hrs post last dose; type: functional, organism-based; outline: as §2
[7] = Cmax in rat at 100 mg/kg, po; type: ADME, organism-based; parameters: dose 100 mg/kg, route oral; settings: in vivo
Outline: (§3)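 Rats dosed orally by gavage as the HCl salt in 20% TPGS. Plasma drug levels were followed to give AUC, Cmax and oral bioavailability.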

[8] = Oral bioavailability in rat at 100 mg/kg; type: ADME, organism-based; settings: in vivo; outline: as §3
[9] = AUC in dog at 3 mg/kg, po; type: ADME, organism-based, Canis lupus familiaris; parameters: dose 3 mg/kg, route oral; settings: plasma
[10] = Terminal half life in dog at 0.5 mg/kg, iv; type: ADME, organism-based, Canis lupus familiaris; parameters: dose 0.5 mg/kg, route intravenous; settings: in vivo, read-out: beta t1/2 (converted); outline: as §1
Rattus norvegicus [11] = test: Antiinsomnic activity in Sprague-Dawley rat assessed as decrease in light sleep duration at 10 mg/kg/day, po measured with 3 to 4 hrs post last dose; type: functional, organism-based; outline: as §2
Orexin receptor type 2 [12] = molecular target: T1, Orexin receptor type 2 (Homo sapiens, UniProt O43614); test: Displacement of [3H](S)-N-(2-(1H-pyrrol-1-yl)phenyl)-1-(2-(1-methyl-1H-benzo[d]imidazol-2-ylthio)acetyl)pyrrolidine-2-carboxamide from human OX2R expressed in CHO cells after 3 hrs by scintillation counting; type: cell-based
T1 sequence (O43614 whole entry): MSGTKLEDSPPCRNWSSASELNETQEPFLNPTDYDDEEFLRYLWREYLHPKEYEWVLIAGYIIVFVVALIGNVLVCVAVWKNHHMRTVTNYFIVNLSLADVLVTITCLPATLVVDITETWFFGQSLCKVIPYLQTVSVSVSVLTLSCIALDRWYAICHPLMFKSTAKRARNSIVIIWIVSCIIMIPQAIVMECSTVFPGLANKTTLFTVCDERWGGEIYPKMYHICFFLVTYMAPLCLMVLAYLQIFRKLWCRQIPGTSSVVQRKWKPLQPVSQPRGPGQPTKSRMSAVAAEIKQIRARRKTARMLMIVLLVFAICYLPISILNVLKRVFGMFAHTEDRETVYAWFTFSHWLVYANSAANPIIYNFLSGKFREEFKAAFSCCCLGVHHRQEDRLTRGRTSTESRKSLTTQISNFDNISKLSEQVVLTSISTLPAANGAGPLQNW

[13] = AUC in rat at 100 mg/kg, po; type: ADME, organism-based; parameters: dose 100 mg/kg, route oral; settings: plasma; outline: as §3
[14] = Volume of distribution at steady state in dog at 0.5 mg/kg, iv; type: ADME, organism-based, Canis lupus familiaris; parameters: dose 0.5 mg/kg, route intravenous; settings: in vivo, read-out: Vdss; outline: as §1
[15] = Terminal half life in rat at 2 mg/kg, iv; type: ADME, organism-based; parameters: dose 2 mg/kg, route intravenous; settings: in vivo, read-out: beta t1/2 (converted); outline: as §1
[16] = molecular target: T2, Orexin/Hypocretin receptor type 1 (Homo sapiens, UniProt O43613); test: Displacement of [3H]N-cyclobutyl-5-methyl-N-(2-(1-methyl-1H-benzo[d]imidazol-2-ylthio)ethyl)-2-(2H-1,2,3-triazol-2-yl)benzamide from human OX1R expressed in CHO cells after 20 hrs by scintillation counting; type: cell-based
T2 sequence (O43613 whole entry): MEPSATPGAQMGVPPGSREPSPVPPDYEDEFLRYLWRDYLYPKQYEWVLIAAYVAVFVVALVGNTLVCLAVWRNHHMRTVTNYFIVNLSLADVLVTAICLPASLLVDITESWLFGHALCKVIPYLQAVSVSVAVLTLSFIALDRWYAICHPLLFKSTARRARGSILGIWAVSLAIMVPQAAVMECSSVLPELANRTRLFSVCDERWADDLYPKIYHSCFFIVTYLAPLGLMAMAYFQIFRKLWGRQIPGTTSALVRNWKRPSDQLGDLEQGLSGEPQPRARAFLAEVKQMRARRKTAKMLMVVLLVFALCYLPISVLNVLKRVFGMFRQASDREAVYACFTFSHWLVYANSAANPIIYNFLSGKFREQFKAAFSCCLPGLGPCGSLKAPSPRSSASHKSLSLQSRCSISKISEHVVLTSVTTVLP

[17] = molecular target: T2, Orexin/Hypocretin receptor type 1; test: Antagonist activity at human OX1R expressed in CHO cells assessed as inhibition of orexin-A-induced intracellular calcium mobilization after 5 mins by FLIPR assay; type: functional, cell-based
[18] = molecular target: T2, Orexin/Hypocretin receptor type 1; test: Displacement of [3H](S)-N-(biphenyl-2-yl)-1-(2-(1-methyl-1H-benzo[d]imidazol-2-ylthio)acetyl)pyrrolidine-2-carboxamide from human OX1R expressed in CHO cells after 3 hrs by scintillation counting; type: cell-based
Orexin receptor type 2 [19] = molecular target: T1, Orexin receptor type 2; test: Antagonist activity at human OX2R expressed in CHO cells assessed as inhibition of orexin-A-induced intracellular calcium mobilization after 5 mins by FLIPR assay; type: functional, cell-based

Row | Vd [1] | Cmax [2] | clearance [4] | Cmax [7] | bioavailability [8] | AUC [9] | half-life [10] | Ki (Orexin receptor type 2 [12]) | AUC [13] | Vd [14] | half-life [15] | Ki [16] | IC50 [17] | Ki [18] | IC50 (Orexin receptor type 2 [19]) | Compound | Ratio (Liver microsomes) | Activity (Rattus norvegicus [3]) | Activity (Rattus norvegicus [5]) | Activity (Rattus norvegicus [6]) | Activity (Rattus norvegicus [11])
1 | 1.08 L/kg | 1440 nM | 11.6 mL/min/kg | 650 nM | 2% | 1.81 µM·h | 76.8 min | 0.59 nM | 1.5 µM·h | 0.86 L/kg | 21 min | – | – | – | – | Cc1ccc(-n2nccn2)c(C(=O)N2CCCN(c3ncc4ccccc4n3)CC2)c1 | 5 | Active | Active | Active | Active
2 | – | – | 6.4 mL/min/kg | – | – | – | – | 0.47 nM | – | – | – | 6.2 nM | 26 nM | 6.2 nM | 18 nM | C[C@@H]1CCN(c2ncc3ccccc3n2)CCN1C(=O)c1ccccc1-n1nccn1 | – | – | – | – | –

— ChEMBL document CHEMBL1155457, “Discovery of the dual orexin receptor antagonist [(7R)-4-(5-chloro-1,3-benzoxazol-2-yl)-7-methyl-1,4-diazepan-1-yl][5-methyl-2-(2H-1,2,3-triazol-2-yl)phenyl]methanone (MK-4305) for the treatment of insomnia” (J Med Chem, 2010)
